ChEMBL document CHEMBL1142104, “Anti-HCV bioactivity of pseudoguaianolides from Parthenium hispitum” (J Nat Prod, 2007)

What was measured:
[1] = Cytotoxicity against Huh7 replicon cells; assay type: cell-based; details: human, huh-7
Hepatitis C virus = test: Antiviral activity against HCV in Huh7 cells at 2 uM by subgenomic replicon assay; assay type: functional, Hepacivirus hominis; details: Huh-7
In short: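 Huh-7 replicon cells (luciferase reporter), grown to 85% confluency with >95% viability, seeded at 11 000 cells/well; compound added and incubated 48 h at 37 °C. Plates cooled 30 min to room temperature, luciferase reagent added, luminescence read after 3 min. Inhibition calculated with no-cell wells as low signal and compound-free cells as high signal; duplicate testing.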

Row | Compound | Activity [1] | inhibition at 2 µM (Hepatitis C virus) [%]
1 | C=C1C(=O)O[C@@H]2[C@H]1CCC(COC(=O)C(C)CC)[C@]1(O)CCC(=O)[C@@]21C (some centres undefined) | Not Active | 25
2 | C=C1C(=O)O[C@@H]2[C@H]1CCC(COC(=O)CC(C)C)[C@]1(O)CCC(=O)[C@@]21C (some centres undefined) | Not Active | 63
3 | C=C1C(=O)O[C@@H]2[C@H]1CC[C@H](COC(=O)CC)[C@]1(O)CCC(=O)[C@@]21C [HISPITOLIDE A] | Not Active | 55
4 | C=C1C(=O)O[C@@H]2[C@H]1CC[C@H](COC(=O)CCC)[C@]1(O)CCC(=O)[C@@]21C [HISPITOLIDE B] | Not Active | 90
5 | C=C1C(=O)O[C@@H]2[C@H]1CC[C@H](COC(=O)/C(C)=C/C)[C@]1(O)CCC(=O)[C@@]21C [HISPITOLIDE C] | Not Active | 98
6 | C=C1C(=O)O[C@@H]2[C@H]1CC[C@H](COC(=O)C=C(C)C)[C@]1(O)CCC(=O)[C@@]21C [HISPITOLIDE D] | Not Active | 98
7 | C=C1C(=O)O[C@@H]2[C@H]1CC[C@H](COC(=O)/C(C)=C\C)[C@]1(O)CCC(=O)[C@@]21C [HISPITOLIDE E] | Not Active | 65
